Source: paper PMC3099476 (Toxicology and applied pharmacology, 2011)

Columns and labels:
[1] = tested on: APAP protein adducts in liver; test: Hepatic APAP protein adducts; format: in vivo, mouse
B6C3F1 male mice [2] = test: Serum ALT in APAP toxicity; format: in vivo, mouse
B6C3F1 male mice [3] = test: Liver histology necrosis score; format: in vivo, mouse; details: score 0 absent to 4 severe
Procedure, shortened: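 Six-week male B6C3F1 mice, fasted overnight, dosed at 0800 with the analgesic hepatotoxicant IP, then immediately the test compound (MPT inhibitor, 50 or 10 mg/kg IP) or vehicle. Hepatotoxicant was 200 mg/kg IP in the 10 mg/kg arm. Saline controls included; 3–6 mice per group. Killed at 4 h. Liver H&E sections scored blind by three reviewers, 0 (absent) to 4 (severe); mean ± SE.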

HIF-1α = details: B6C3F1 male mice with APAP toxicity; 1 h; ref James et al., 2006; cited from earlier work
[4] = APAP 200 mg/kg IP followed by pimonidazole 60 mg/kg IP vs APAP/vehicle, 1 h

| SMILES | Hepatic APAP protein adducts [1, 4] | Effect of pimonidazole on APAP metabolism ([1]; pimonidazole 60 mg/kg IP after APAP 200 mg/kg IP, 1 h) | Serum ALT (B6C3F1 male mice [2]; [4]) | Hepatic APAP protein adducts vs saline ([1]; APAP followed by CYC 50 mg/kg IP or vehicle, 1, 2, and 4 h) | Hepatic protein adducts vs saline ([1]; APAP/veh or APAP/CYC 10 mg/kg, 1 h) | APAP protein adducts ([1]; APAP/veh or APAP/CYC 10 mg/kg, 4 h (data not shown)) | Hepatic APAP protein adduct levels ([1]; separate experiment, APAP/veh or APAP/CYC 10 mg/kg, 1 h) | ALT vs saline (B6C3F1 male mice [2]; APAP 200 mg/kg IP followed by CYC 10 mg/kg IP or vehicle, 4 h) | Serum ALT, time course (B6C3F1 male mice [2]; APAP 200 mg/kg IP, at 2, 4, 8, 24 and 48 h, vs saline) | Serum ALT levels (B6C3F1 male mice [2]; APAP 15, 30, 100, or 200 mg/kg IP, sacrificed at 1 h, vs saline) | Serum ALT vs saline (B6C3F1 male mice [2]; APAP followed by CYC 50 mg/kg IP or vehicle, 4 h) | Necrosis Scores at 4 hours, Mean (B6C3F1 male mice [3]; Table 1A, CYC 50 mg/kg experiment) | Necrosis Scores at 4 hours, Mean (B6C3F1 male mice [3]; Table 1B, CYC 10 mg/kg experiment) | HIF-1α induction (HIF-1α) |
| --- | --- | --- | --- | --- | --- | --- | --- | --- | --- | --- | --- | --- | --- | --- |
| O=[N+]([O-])c1nccn1CC(O)CN1CCCCC1 (centres unmarked) [pimonidazole] | comparable | no inhibitory affect on APAP metabolism | comparable |  |  |  |  |  |  |  |  |  |  |  |
| CC(=O)Nc1ccc(O)cc1 [APAP, N-acetyl-p-aminophenol] |  |  |  | increased | increased above saline | comparable | elevated | significantly increased | significantly increased above saline | No significant changes | significantly increased | 3 | 2 | induction of HIF-1α |
